As a reminder, the Ki is a measure of affinity in units of concentration, obtained from inhibition or displacement. In general, inhibition refers to the change of the read-out against control, counted positive when it falls.

This passage reports Ki, inhibition and Activity results from ChEMBL document CHEMBL1149195, “N,N-dialkyl-2-phenylindol-3-ylglyoxylamides. A new class of potent and selective ligands at the peripheral benzodiazepine receptor” (J Med Chem, 2004).

One data set concerns the target Translocator protein (Rattus norvegicus, UniProt P16257). In words: Binding affinity to peripheral benzodiazepine receptors using [3H]-PK11195 radioligand in rat kidney mitochondrial membrane. The data set is classed as cell membranes.
Data set [1] addresses GABA-A receptor; anion channel (Rattus norvegicus) (UniProt O09028+P15431+P18506+P18508+P19969+P20236+P23574+P23576+P28471+P28473+P30191+P62813+P63079+P63138+Q91ZM7+Q9ES14). As to the kind of experiment: Percent inhibition of rat benzodiazepine receptor assayed using [3H]-flumazenil radioligand at 10 um concentration. Type of data set: protein-complex assay. The method, boiled down:
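Displacement of [3H]flumazenil specific binding in rat brain membranes by test compound at fixed 10 µM; percent inhibition as mean ± SEM of five determinations.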

The target in data set [2] is T1, Cholesterol side-chain cleavage enzyme, mitochondrial (Rattus norvegicus, UniProt P14137).
T1 sequence (P14137 whole entry): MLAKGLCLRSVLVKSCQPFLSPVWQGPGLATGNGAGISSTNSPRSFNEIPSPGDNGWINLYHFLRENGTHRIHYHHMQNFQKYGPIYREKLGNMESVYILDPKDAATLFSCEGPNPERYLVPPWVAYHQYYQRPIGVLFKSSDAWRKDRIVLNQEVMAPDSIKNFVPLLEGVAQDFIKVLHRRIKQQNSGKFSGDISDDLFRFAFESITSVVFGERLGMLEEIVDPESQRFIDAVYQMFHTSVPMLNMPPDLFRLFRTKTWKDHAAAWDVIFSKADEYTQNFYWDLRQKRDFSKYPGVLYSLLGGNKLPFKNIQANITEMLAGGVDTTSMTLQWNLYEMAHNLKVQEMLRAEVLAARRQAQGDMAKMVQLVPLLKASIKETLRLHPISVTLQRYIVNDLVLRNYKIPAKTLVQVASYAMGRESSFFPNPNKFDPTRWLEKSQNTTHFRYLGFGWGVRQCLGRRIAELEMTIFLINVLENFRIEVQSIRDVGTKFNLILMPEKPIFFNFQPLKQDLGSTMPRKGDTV
As to the kind of experiment: Stimulation of pregnenolone formation from rat C6 glioma cells. The data set is classed as functional, cell-based. Also on record: concentration or dose not given beside the values. The method, boiled down:
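Rat C6 glioma cells exposed to compound for 2 h at 37 °C; pregnenolone measured by radioimmunoassay and expressed as % increase over control; mean ± SEM of at least three determinations.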

Chain of Translocator protein (P16257 whole entry, looked up): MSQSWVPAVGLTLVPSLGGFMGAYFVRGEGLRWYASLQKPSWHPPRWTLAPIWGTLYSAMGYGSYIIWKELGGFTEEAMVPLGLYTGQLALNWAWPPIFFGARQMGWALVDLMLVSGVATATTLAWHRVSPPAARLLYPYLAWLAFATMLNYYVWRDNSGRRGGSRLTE

As to `CCCCCN(CCCCC)C(=O)C(=O)c1c(-c2ccccc2)[nH]c2ccccc12`, the Ki at Translocator protein worked out at 16 nM. Moreover, the inhibition in data set [1] was 3%. In data set [2], this compound returned an Activity of 35%.
The corresponding values for `CCCN(CCC)C(=O)C(=O)c1c(-c2ccccc2)[nH]c2ccc(Cl)cc12` are 2.8 nM, 10% and 10%.
On Translocator protein, `CCCNC(=O)C(=O)c1c(-c2ccccc2)[nH]c2ccccc12` returned a Ki of 815 nM.
In turn, `CCCN(CCC)C(=O)C(=O)c1c(-c2ccc(F)cc2)[nH]c2ccccc12` displayed a Ki on Translocator protein of 4.28 nM. The compound further registered an inhibition in data set [1] of 4%. The compound also gave an Activity in data set [2] of 20%.
At Translocator protein, `CCCCCCN(CCCCCC)C(=O)C(=O)c1c(-c2ccc(Cl)cc2)[nH]c2ccc(Cl)cc12` registered a Ki of 5.8 nM. The compound further yielded an inhibition in data set [1] of 3%. In data set [2], this compound had an Activity of 166%.
`O=C(C(=O)N1CCCCC1)c1c(-c2ccccc2)[nH]c2ccccc12` displayed a Ki on Translocator protein of 665 nM. In data set [1], this compound displayed an inhibition of 3%.
For `O=C(C(=O)N1CCCC1)c1c(-c2ccccc2)[nH]c2ccccc12` the same measures were 2400 nM and 4%.
Consider `CCCCN(CCCC)C(=O)C(=O)c1c(-c2ccccc2)[nH]c2ccccc12`, for which, on Translocator protein, affinity was put at a Ki of 7.5 nM. In data set [1], the inhibition was determined as 3%. The compound also showed an Activity in data set [2] of 23%.
On Translocator protein, `CCCCNC(=O)C(=O)c1c(-c2ccccc2)[nH]c2ccccc12` registered a Ki of 1170 nM. In data set [1], this compound showed an inhibition of 12%.
In turn, `CCCCCCN(CCCCCC)C(=O)C(=O)c1c(-c2ccc(C)cc2)[nH]c2ccccc12` displayed an inhibitory constant (Ki) at Translocator protein of 1.6 nM. This compound also came in with an inhibition in data set [1] of 6%. Further, in data set [2], the Activity was 77%.
Consider `O=C(C(=O)N1CCCCCC1)c1c(-c2ccccc2)[nH]c2ccccc12`, for which the Ki at Translocator protein came out at 33 nM. In data set [1], this compound came in with an inhibition of 5%.
Turning to `CC(C)N(C(=O)C(=O)c1c(-c2ccccc2)[nH]c2ccccc12)C(C)C`, the Ki on Translocator protein is 103 nM. In data set [1], this compound yielded an inhibition of 4%.
As for `CCCCN(CCCC)C(=O)C(=O)c1c(-c2ccccc2)[nH]c2ccc(Cl)cc12`, the Ki at Translocator protein came out at 4.91 nM. In data set [1], this compound had an inhibition of 13%. This compound came in with an Activity in data set [2] of 5%.
For `CCCCN(CCCC)C(=O)C(=O)c1c(-c2ccc(F)cc2)[nH]c2ccccc12`, the inhibition in data set [1] turned out to be 0%. Moreover, in data set [2], the Activity was 26%.
Regarding `CCCCN(CCCC)C(=O)C(=O)c1c(-c2ccc(C)cc2)[nH]c2ccccc12`, the inhibitory constant (Ki) at Translocator protein is 3.8 nM. This compound returned an inhibition in data set [1] of 11%. Further, in data set [2], the Activity was determined as 58%.
For `CCCN(CCC)C(=O)C(=O)c1c(-c2ccc(Cl)cc2)[nH]c2ccc(Cl)cc12` the same measures were 0.62 nM, 5% and 49%.
Compound `CCCN(CCC)C(=O)C(=O)c1c(-c2ccccc2)[nH]c2ccccc12` had an inhibition in data set [1] of 16%. Also, the Activity in data set [2] is on record as 8%.
`CCCCCCN(CCCCCC)C(=O)C(=O)c1c(-c2ccc(F)cc2)[nH]c2ccccc12` came in with an inhibitory constant (Ki) at Translocator protein of 0.37 nM. The compound further showed an inhibition in data set [1] of 0%. Moreover, the Activity in data set [2] came out at 62%.
`CCCN(CCC)C(=O)Cc1c(-c2ccc(Cl)cc2)nc2ccc(Cl)cn12` [ALPIDEM] showed a Ki on Translocator protein of 7 nM. Further, the inhibition in data set [1] was determined as 28%.
`CCC(C)N(C(=O)C(=O)c1c(-c2ccccc2)[nH]c2ccccc12)C(C)CC` (stereo unspecified) came in with a Ki on Translocator protein of 17 nM. This compound also came in with an inhibition in data set [1] of 5%. The compound also gave an Activity in data set [2] of 10%.
The corresponding values for `CCCCN(CCCC)C(=O)C(=O)c1c(-c2ccc(Cl)cc2)[nH]c2ccccc12` are 1 nM, 0% and 55%.
In data set [1], `CCCN(CCC)C(=O)C(=O)c1c(-c2ccc(C)cc2)[nH]c2ccccc12` had an inhibition of 7%. This compound had an Activity in data set [2] of 148%.
Regarding `CCCCCCN(CCCCCC)C(=O)C(=O)c1c(-c2ccc(Cl)cc2)[nH]c2ccccc12`, the Ki at Translocator protein was 0.55 nM. This compound displayed an inhibition in data set [1] of 4%. Moreover, the Activity in data set [2] is 109%.
`CCCN(CCC)C(=O)C(=O)c1c(-c2ccc(Cl)cc2)[nH]c2ccccc12` gave a Ki at Translocator protein of 4.65 nM. In data set [1], this compound came in with an inhibition of 14%. In data set [2], this compound displayed an Activity of 40%.
At Translocator protein, `CCN(CC)C(=O)C(=O)c1c(-c2ccccc2)[nH]c2ccccc12` gave an inhibition constant (Ki) of 43 nM. The same compound came in with an inhibition in data set [1] of 6%.
Take `CCCCN(CCCC)C(=O)C(=O)c1c(-c2ccc(Cl)cc2)[nH]c2ccc(Cl)cc12`: affinity at Translocator protein was put at a Ki of 1.9 nM. The compound further yielded an inhibition in data set [1] of 0%. In data set [2], this compound had an Activity of 147%.
For the compound `CCCCCCN(CCCCCC)C(=O)C(=O)c1c(-c2ccccc2)[nH]c2ccc(Cl)cc12`, the Ki at Translocator protein came to 58.4 nM. Also, the inhibition in data set [1] stood at 3%. Besides, in data set [2], the Activity was 31%.
On to `CCCCCCN(CCCCCC)C(=O)C(=O)c1c(-c2ccccc2)[nH]c2ccccc12`, for which the inhibition in data set [1] is 10%. Further, the Activity in data set [2] amounted to 30%.
